Assays:
Hepatitis C virus [1] = test: Inhibition of HCV 1b NS5B Cdelta21 polymerase; parameters: species or system Hepatitis C virus subtype 1b
Method in brief: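 N-terminal His-tagged NS5B lacking the C-terminal 21 residues (genotype 1b). RdRp activity read as total incorporation of radiolabeled UTP on poly rA/U12. IC50 taken from dose–response curves of 8–12 concentrations, run in duplicate in two independent experiments. DMSO held at 10% in all reactions.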

[2] = biological target: Replicase polyprotein 1ab (Severe acute respiratory syndrome-related coronavirus) (UniProt P0C6X7); test: Inhibition of SARS coronavirus nsp12 at 0.5 mM
Hepatitis C virus [3] = test: Inhibition of HCV 1b NS5B Cdelta21 polymerase at 0.25 mM relative to control; parameters: species or system Hepatitis C virus subtype 1b
Method in brief: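 His-tagged NS5BCΔ21 (genotype 1b) RdRp assay with compound at 0.25 mM and DMSO constant at 10%. Activity without inhibitor, after subtraction of residual background, set as 100%. Values are the mean of at least three independent measurements.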

Escherichia coli = test: Inhibition of Escherichia coli DNA polymerase 1 Klenow fragment at 0.5 mM

| SMILES | IC50 (Hepatitis C virus [1]) [µM] | inhibition [2] [%] | inhibition at 250 µM (Hepatitis C virus [3]) [%] | inhibition (Escherichia coli) [%] |
| --- | --- | --- | --- | --- |
| O=C(NN1C(=O)CSC1c1ccccc1F)c1cc(-c2ccc(F)cc2F)ccc1O (stereo not given) | 48 | < 50 | 92.4 |  |
| COc1cc(O)c2c(c1)oc(=O)c1c3cc(O)c(O)cc3oc21 [WEDELOLACTONE] | 36.1 |  |  |  |
| Cc1cc(C(F)(F)F)nc(N2C(=O)CSC2c2c(F)cccc2Cl)n1 (stereo not given) |  | < 50 | 63.6 | < 50 |
| O=C1CSC(c2c(Cl)cccc2Cl)N1Cc1cccnc1 (stereo not given) |  | < 50 | 75.6 | < 50 |
| O=C1CSC(c2ccc(-c3ccnc4ccccc34)cc2)N1c1ccccn1 (stereo not given) |  | < 50 | 62.2 | < 50 |
| CC1SC(c2c(Cl)cccc2Cl)N(Cc2cccnc2)C1=O (stereo not given) | 41.8 | < 50 | 95.6 | < 50 |
| O=C1CSC(c2c(Cl)cccc2Cl)N1Cc1ccco1 (stereo not given) |  | < 50 | 72.3 | < 50 |
| Cc1cc(C(F)(F)F)nc(N2C(=O)CSC2c2c(Cl)cccc2Cl)n1 (stereo not given) |  | < 50 | 72.1 | < 50 |
| O=C1CSC2(CCN(Cc3ccccc3)CC2)N1c1ccccn1 | 71.9 | < 50 | 85.6 | < 50 |
| O=C1CSC(c2c(Cl)cccc2Cl)N1c1nc(-c2ccccc2)cc(-c2ccccc2)n1 (stereo not given) |  | < 50 | 73.1 | < 50 |
| O=C1CSC(c2ccc(F)cc2)N1c1ccccn1 (stereo not given) | 31.9 | < 50 | 98 | < 50 |
| O=C1CSC(c2c(Cl)cccc2Cl)N1c1nc(-c2ccccc2)cc(C(F)(F)F)n1 (stereo not given) |  | < 50 | 66.4 | < 50 |
| CC1SC(c2c(Cl)cccc2Cl)N(Cc2ccco2)C1=O (stereo not given) | 32.2 | < 50 | 97.8 | < 50 |
| CC1SC(c2c(Cl)cccc2Cl)N(c2ccccn2)C1=O (stereo not given) |  | < 50 | 73 | < 50 |
| CCc1nnc(N2C(=O)CSC2c2c(F)cccc2F)s1 (stereo not given) |  | < 50 |  |  |
| O=C1CSC(c2c(F)cccc2Cl)N1c1ccc2ccccc2n1 (stereo not given) |  | < 50 | 60 | < 50 |
| Cc1cc(-c2ccccc2)nc(N2C(=O)CSC2c2c(F)cccc2Cl)n1 (stereo not given) |  | < 50 | 65.5 | < 50 |
| CN(C)c1ccc(C2SCC(=O)N2c2ccccn2)cc1 (stereo not given) |  | < 50 | 76.4 | < 50 |
| O=C1CSC(c2c(F)cccc2F)N1c1nc(-c2ccccc2)cc(-c2ccccc2)n1 (stereo not given) |  | < 50 | 73.3 | < 50 |
| O=C1CSC(c2c(Br)cccc2Br)N1Cc1cccs1 (stereo not given) |  | < 50 | 62.3 | < 50 |
| O=C1CSC(c2c(F)cccc2Cl)N1c1nc(-c2ccccc2)cc(-c2ccccc2)n1 (stereo not given) |  | < 50 | 70.6 | < 50 |
| O=C1CCSC(c2c(Cl)cccc2Cl)N1Cc1ccco1 (stereo not given) | 52.6 | < 50 | 94.2 | < 50 |
| Cc1cccc(N2C(=O)CSC2c2ccc(N(C)C)cc2)n1 (stereo not given) | 79.4 | < 50 | 84.7 | < 50 |
| Cc1cc(-c2ccccc2)nc(N2C(=O)CSC2c2c(Cl)cccc2Cl)n1 (stereo not given) |  | < 50 | 63.6 | < 50 |
| Cc1cc(C(F)(F)F)nc(N2C(=O)CSC2c2c(Br)cccc2Br)n1 (stereo not given) |  | < 50 | 76.3 | < 50 |
| Cc1cccc(N2C(=O)CSC2c2ccc(-c3cccnc3)cc2)n1 (stereo not given) |  | < 50 | 64.2 | < 50 |
